# Results taken from ChEMBL document CHEMBL1828606, “Anticancer and radio-sensitizing evaluation of some new thiazolopyrane and thiazolopyranopyrimidine derivatives bearing a sulfonamide moiety” (Eur J Med Chem, 2011).
# What was measured:
# [1] = system: MCF7; assay: Anticancer activity against 8 Gy gamma-irradiated human MCF7 cells assessed as viable cells after 48 hrs at 10 uM by SRB assay relative to control; format: functional
# Outline: (§1)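 MCF7 human breast tumor cells seeded at 10⁴ cells/well and left 24 h to attach. Compounds dissolved in DMSO, added in replicate wells per concentration, 48 h at 37 °C under 5% CO₂. Cells fixed and stained 30 min with 0.4% (wt/vol) SRB in 1% acetic acid. Washed four times with 1% acetic acid, dye recovered in Tris-EDTA, read on an ELISA reader.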
# [2] = system: MCF7; assay: Anticancer activity against 8 Gy gamma-irradiated human MCF7 cells assessed as viable cells after 48 hrs at 25 uM by SRB assay relative to control; format: functional; outline: as §1
# [3] = system: MCF7; assay: Anticancer activity against 8 Gy gamma-irradiated human MCF7 cells assessed as viable cells after 48 hrs at 50 uM by SRB assay relative to control; format: functional; outline: as §1
# [4] = system: MCF7; assay: Anticancer activity against 8 Gy gamma-irradiated human MCF7 cells assessed as viable cells after 48 hrs at 100 uM by SRB assay relative to control; format: functional; outline: as §1
# [5] = system: MCF7; assay: Anticancer activity against 8 Gy gamma-irradiated human MCF7 cells assessed as viable cells after 48 hrs by SRB assay; format: functional, cell-based; settings: MCF7, light or radiation study; outline: as §1
# [6] = system: MCF7; assay: Anticancer activity against human MCF7 cells assessed as viable cells after 48 hrs by SRB assay; format: functional, cell-based; settings: MCF7, 48 h; outline: as §1
# [7] = system: MCF7; assay: Anticancer activity against human MCF7 cells assessed as viable cells at 10 uM after 48 hrs by SRB assay relative to control; format: functional; outline: as §1
# [8] = system: MCF7; assay: Anticancer activity against human MCF7 cells assessed as viable cells at 25 uM after 48 hrs by SRB assay relative to control; format: functional; outline: as §1
# [9] = system: MCF7; assay: Anticancer activity against human MCF7 cells assessed as viable cells at 50 uM after 48 hrs by SRB assay relative to control; format: functional; outline: as §1
# [10] = system: MCF7; assay: Anticancer activity against human MCF7 cells assessed as viable cells at 100 uM after 48 hrs by SRB assay relative to control; format: functional; outline: as §1
SMILES,IC50 [5],IC50 [6],fold change (FC) [1],fold change (FC) [2],fold change (FC) [3],fold change (FC) [4],fold change (FC) [7],fold change (FC) [8],fold change (FC) [9],fold change (FC) [10]
N#CC1=C(NS(=O)(=O)c2ccccc2)Oc2nc(Nc3ccc(S(N)(=O)=O)cc3)sc2C1c1ccc(Cl)cc1 (stereo not given),–,47.5 µM,–,–,–,–,0.697,0.492,0.239,0.361
Nc1nc(=S)[nH]c2c1C(c1ccc(Cl)cc1)c1sc(Nc3ccc(S(N)(=O)=O)cc3)nc1O2 (stereo not given),–,52.8 µM,–,–,–,–,0.814,0.639,0.241,0.325
CC(=O)N(C(C)=O)C1=C(C#N)C(c2ccc(Cl)cc2)c2sc(Nc3ccc(S(N)(=O)=O)cc3)nc2O1 (stereo not given),–,74.3 µM,–,–,–,–,0.913,0.511,0.234,0.617
CC(=O)NC1=C(C#N)C(c2ccc(Cl)cc2)c2sc(Nc3ccc(S(N)(=O)=O)cc3)nc2O1 (stereo not given),–,41.9 µM,–,–,–,–,0.801,0.447,0.183,0.252
Nc1nc(=O)[nH]c2c1C(c1ccc(Cl)cc1)c1sc(Nc3ccc(S(N)(=O)=O)cc3)nc1O2 (stereo not given),–,84.1 µM,–,–,–,–,0.9,0.56,0.265,0.654
N#CC1=C(NC(=O)CCl)Oc2nc(Nc3ccc(S(N)(=O)=O)cc3)sc2C1c1ccc(Cl)cc1 (stereo not given),–,43.8 µM,–,–,–,–,0.702,0.531,0.25,0.252
N#CC1=C(/N=C/c2ccccc2)Oc2nc(Nc3ccc(S(N)(=O)=O)cc3)sc2C1c1ccc(Cl)cc1 (stereo not given),–,45.2 µM,–,–,–,–,0.93,0.206,0.295,0.324
NC(=O)C1=C(N)Oc2nc(Nc3ccc(S(N)(=O)=O)cc3)sc2C1c1ccc(Cl)cc1 (stereo not given),–,41.8 µM,–,–,–,–,0.815,0.499,0.169,0.21
N#CC1=C(NC(N)=O)Oc2nc(Nc3ccc(S(N)(=O)=O)cc3)sc2C1c1ccc(Cl)cc1 (stereo not given),–,49.8 µM,–,–,–,–,0.701,0.717,0.309,0.228
Cc1ccc(S(=O)(=O)NC2=C(C#N)C(c3ccc(Cl)cc3)c3sc(Nc4ccc(S(N)(=O)=O)cc4)nc3O2)cc1 (stereo not given),–,71.7 µM,–,–,–,–,0.92,0.52,0.2,0.6

# Now from value to compound, other results behind:
IC50 [5],IC50 [6],SMILES,fold change (FC) [1],fold change (FC) [2],fold change (FC) [3],fold change (FC) [4],fold change (FC) [7],fold change (FC) [8],fold change (FC) [9],fold change (FC) [10]
28.4 µM,41.6 µM,NS(=O)(=O)c1ccc(Nc2nc3c(s2)C(c2ccc(Cl)cc2)c2c(nc[nH]c2=O)O3)cc1 (stereo not given),0.65,0.371,0.06,0.04,0.794,0.515,0.204,0.175
17 µM,34.6 µM,N#CC1=C(/N=C/c2ccc(Cl)cc2)Oc2nc(Nc3ccc(S(N)(=O)=O)cc3)sc2C1c1ccc(Cl)cc1 (stereo not given),0.462,0.124,0.143,0.182,0.634,0.24,0.257,0.304
23.7 µM,35.8 µM,Nc1ncnc2c1C(c1ccc(Cl)cc1)c1sc(Nc3ccc(S(N)(=O)=O)cc3)nc1O2 (stereo not given),0.504,0.341,0.064,0.086,0.62,0.454,0.186,0.207
26.2 µM,39.4 µM,N#CC1=C(N)Oc2nc(Nc3ccc(S(N)(=O)=O)cc3)sc2C1c1ccc(Cl)cc1 (stereo not given),0.706,0.203,0.062,0.097,0.848,0.36,0.168,0.214
